Source: PubChem
In the library only some 9.6% were active in any assay of this set; here they are far more common.
bCat KO growth: beta-catenin-lacking colon tumor cell growth suppression; HCT116 beta-catenin knockout viability, CellTiter-Glo, 60 h; hits give low values; viability, % at 10 µM; 140,000 compounds, 1.5% hits; AID 818;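 active = viability at or under a set limit, the compound median less 4 SD, cut at about 6% in these data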;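 also: 0% = Hyamine 1622 control at 20 µM and 100% = untreated cell control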
Lmaj promast: inhibitors of Leishmania major promastigote growth; Leishmania major promastigotes, resazurin fluorescence viability; 200,000 compounds, 9% hits; inhibition, % at 10 µM; AID 1063; in the data active = inhibition above about 50%;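 also: promastigotes grown with compound for 44 hours at 28 °C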
PMI act: activators of human phosphomannose isomerase; purified human PMI, coupled resazurin fluorescence, 20 min; hits give high values; 1 = vehicle control, 0 substrate-free wells; activation factor at 20 µM; 190,000 compounds, 0.005% hits; AID 1214;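 active = activation factor of 2 or more at 20 µM, relative to plate controls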
Target sequence (P34949 whole entry, looked up): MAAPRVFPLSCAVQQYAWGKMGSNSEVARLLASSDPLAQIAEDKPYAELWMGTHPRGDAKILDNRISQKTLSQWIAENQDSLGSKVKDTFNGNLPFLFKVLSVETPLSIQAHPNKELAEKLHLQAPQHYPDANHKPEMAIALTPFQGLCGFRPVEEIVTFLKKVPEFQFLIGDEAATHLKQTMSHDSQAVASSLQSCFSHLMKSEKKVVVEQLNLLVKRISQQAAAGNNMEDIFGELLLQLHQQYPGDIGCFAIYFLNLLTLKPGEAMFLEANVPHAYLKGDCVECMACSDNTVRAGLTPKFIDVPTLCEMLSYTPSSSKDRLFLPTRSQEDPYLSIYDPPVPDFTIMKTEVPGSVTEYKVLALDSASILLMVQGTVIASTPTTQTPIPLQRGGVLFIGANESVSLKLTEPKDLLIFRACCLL
HCT116 PTEN-null: growth suppressors of cells with PTEN tumor suppressor deletion; HCT116 PTEN-null viability, CellTiter-Glo, 60 h; hits give low values; viability, % at 10 µM; 140,000 compounds, 1.2% hits; AID 827;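 active = viability at or below a set limit, 4 SD under the median of all tested compounds, cut at about 3.7% in these data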;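 also: PTEN knockout HCT116 line with beta catenin targeted HCT116 as companion control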
PMI act satM6P: activators of human phosphomannose isomerase at near-saturating mannose 6-phosphate | 190,000 compounds, 0.34% hits | activation factor at 20 µM | coupled PMI enzyme assay, resazurin fluorescence, 20 min; hits give high values; 1 = untreated enzyme, 0 = substrate-free blank;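 active = activation factor of 2 or more at 20 µM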
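Test system – human PMI in coupled enzyme assay · Timing – 20 min incubation at room temperature · Detection – Diaphorase-driven resazurin-to-resorufin fluorescence, excitation 544, emission 590 nm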
Numbers without * were called inactive; . = no result given.

SMILES	bCat KO growth	Lmaj promast	PMI act	HCT116 PTEN-null	PMI act satM6P
CC(C)C1N(C(=O)CN2CCCCC2)CCN1S(=O)(=O)c1ccccc1 (stereo unspecified)	.	5	1.1	.	1.1
COc1ccc(/C=N/NC(=O)c2nc(-c3ccccc3)n(-c3ccccc3)n2)c(O)c1	9	99*	0.9	8	1
Cn1c(CNc2ccccc2)nc2ccccc21	80	9	0.9	79	1
O=C1OCC2=C1C(c1ccccc1)CC(=O)N2c1ccc(F)cc1 (stereo unspecified)	.	-8	1.1	.	1
Cn1c(SCC(=O)NC2CC2)nnc1-c1cccc(NC(=O)c2ccccc2F)c1	87	44	1	88	0.9
CCN(CC)CCCNC(=O)c1ccc2c(SCC(=O)O)c3c(nc2c1)CCC3	95	-7	1.1	97	1.1
Cc1cc(Br)ccc1OCCCCNC(C)(C)C	68	100*	0.9	54	0.9
COc1ccc(OC)c(NC(=O)CC2SC(=Nc3ccc(F)cc3)N(CCC3=CCCCC3)C2=O)c1 (stereo unspecified)	44	55*	0.8	54	0.8
NC(=O)C1CC(=O)N(c2ccc(OCc3c(Cl)cccc3Cl)cc2)C1 (stereo unspecified)	.	0	0.9	.	0.9
c1ccc2c(c1)[nH]c1c(N3CCSCC3)ncnc12	11	86*	.	17	.
CCS(=O)(=O)N1CCN(Cc2ccccc2OC)CC1	87	60*	1	103	1
COc1ccc(-c2cnnc(N/N=C/c3ccc(O)c(O)c3)n2)cc1	4.5*	17	0.5	2.9*	1.1
COc1ccccc1NC(=O)c1ccc(CN(c2cc(Cl)ccc2C)S(=O)(=O)c2ccccc2)cc1	63	2	1.1	65	1.1
COCCn1c(=NC(=O)c2ccc(S(=O)(=O)N3CCc4ccccc4C3)cc2)sc2cc(S(N)(=O)=O)ccc21	69	99*	1.1	80	1.2
OC(COCC1COc2ccccc2O1)CN1CCN(c2ccccn2)CC1 (stereo unspecified)	95	70*	1	89	1.1
COc1ccccc1NC(=S)c1ccccc1	81	7	0.9	99	1.1
COc1ccc(C(=O)NCc2ccc3[nH]c(C)cc3c2)cc1OC	.	1	1	.	1
CCn1c(/C=C2/C(=O)N(C)c3ccccc32)nc2ccccc2c1=O	69	31	1	64	1.1
Cc1c(CCCN)c2ccccc2n1Cc1ccccc1	.	92*	.	.	.
O=C(CN1C(=O)COc2ccccc21)N(Cc1ccccc1)Cc1ccccn1	98	-5	0.9	99	0.9
Cc1ncc([N+](=O)[O-])n1Cc1ccccc1F	.	50	.	.	.
N#CC1=C(N)OC2=C(CCc3ccccc32)C1c1ccccc1 (stereo unspecified)	11	16	0.9	10	0.9
Fc1cccc(/C=N/Nc2nc3ccccc3[nH]2)c1	.	83*	0.9	.	1
Cc1ccc(C(=O)Nc2cc(C(C)C)c(O)c(C(C)C)c2)cc1	77	0	0.8	71	0.8
CCCCn1c(NCCO)nc2ccccc21	88	-4	1.1	90	1.1
SMILES	bCat KO growth	Lmaj promast	PMI act	HCT116 PTEN-null	PMI act satM6P
Cc1ccc(SCCc2cc[n+](CC(=O)c3ccccc3)cc2)cc1	.	28	1	.	1
Cc1cc(SCC(=O)c2cccs2)n2nc(C)c(-c3ccccc3)c2n1	79	18	0.9	73	1
Cc1c(Cl)cccc1-c1ccc(/C=N/n2cnnc2)o1	90	69*	0.9	87	1
COc1ccc(-c2cc(-c3nnc(COC(=O)C4CC4)o3)c3ccccc3n2)cc1OC	70	9	0.8	78	0.8
CC(=O)Nc1ccc(NC(=O)COC(=O)c2c(C)nn(-c3ccccc3)c2C)cc1	89	67*	1	96	1
O=C(CSc1nc2ccccc2c(=O)n1CCCN1CCOCC1)c1c[nH]c2ccccc12	.	53*	0.9	.	1
O=C(c1ccccc1)c1sc(N2CCCCCC2)nc1-c1ccccc1	88	13	0.9	89	0.9
COc1ccccc1N1CCN(C2CCN(C(=O)c3ccc(F)cc3)CC2)CC1	90	-10	1	88	1.1
C=CCn1c(-c2ccc(S(=O)(=O)N3CCOCC3)cc2)csc1=Nc1ccccc1	75	-1	1	79	1
Cc1cc(Cl)cc(Cl)c1OCCOCCN(C)C	78	65*	1.1	83	1.2
Cc1cc2nc(N)sc2cc1[N+](=O)[O-]	99	5	1	94	1
O=C(Nc1ccc2oc(-c3ccccc3F)nc2c1)c1ccc2c(c1)OCCO2	48	66*	0.8	29	0.8
CCn1c2c(c(=N)c3c1CCC3)CCC2	70	32	1.2	79	1
Cc1ccc(-c2nc3cccnc3o2)cc1NC(=O)COc1ccc(Cl)cc1C	95	94*	0.8	23	0.9
Cc1ccc(NC2=NCC(=O)N2C2CCCC2)cc1	.	-3	1.1	.	1
O=C(/C=C/c1ccc(OCc2ccccc2)c(OCc2ccccc2)c1)c1cccnc1	1.5*	100*	1	1.6*	1
CCc1ccc(C2=NN(CCC(=O)NC(C)CCc3ccccc3)C(=O)CC2)cc1 (stereo unspecified)	.	95*	0.9	.	0.9
COc1cc(C2N(C)CCC3(OCCO3)C2(C)C)cc(OC)c1OC (stereo unspecified)	98	58*	1	101	1
COc1cc(C(=O)NCC2CCCO2)cc(OC)c1OC (stereo unspecified)	104	-3	1	98	1
O=C(COC(=O)c1ccccc1OCC(=O)Nc1ccc(Br)cc1)Nc1ccccc1	68	65*	0.9	63	1
Cc1nnc(N/N=C\c2ccc(-c3ccccc3[N+](=O)[O-])o2)n1N	91	58*	0.4	95	0.4
CNCCCOc1cc(C)cc(C)c1C	.	7	1	.	1.1
C=CCn1c(SCC(=O)NCc2ccc3c(c2)OCO3)nnc1C1CCCCC1	101	-5	1	96	0.9
O=C1CSC(c2ccccc2F)N1c1ccccc1 (stereo unspecified)	96	-2	1	93	1
COc1ccc(CC2(CO)CCN(Cc3ccc4nsnc4c3)CC2)cc1	.	88*	0.9	.	0.9
SMILES	bCat KO growth	Lmaj promast	PMI act	HCT116 PTEN-null	PMI act satM6P
CC(C)(C)n1nnnc1C(c1ccc(Cl)cc1)N(Cc1cccnc1)Cc1ccco1 (stereo unspecified)	54	100*	0.9	58	0.9
COc1ccccc1NC(=O)COc1ccc(Br)cc1CNCCCN1CCOCC1	.	77*	1.1	.	1.1
Clc1ccc(-c2cc(-c3nnc4n3CCCCC4)c3ccccc3n2)cc1	62	-3	0.9	61	1.1
CC(C)CC(NC(=O)c1cccc(Cl)c1)C(=O)O (stereo unspecified)	.	15	0.9	.	0.9
Cc1cc(-n2cnnn2)ccc1C(C)C	.	-4	0.9	.	0.9
COc1cc(NC(=O)c2c(F)cccc2F)c(Cl)cc1Cl	.	-7	0.9	.	1
